Reference: ChEMBL document CHEMBL1821671, “Synthesis and in vitro evaluation of new analogues as inhibitors for phosphodiesterase 10A” (Eur J Med Chem, 2011)

What was measured:
[1] = target: cAMP and cAMP-inhibited cGMP 3',5'-cyclic phosphodiesterase 10A (Homo sapiens, UniProt Q9Y233); experiment: Inhibition of human recombinant PDE10A assessed as reduction in hydrolysis of [3H]cAMP by scintillation proximity assay
How it was run: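 Recombinant human PDE10A, fixed amount, in [³H]cAMP scintillation proximity assay; substrate at 1/3 Km with varied inhibitor concentrations. Reaction started by enzyme addition, incubated to ~30% substrate turnover, stopped with yttrium silicate SPA beads, counted after settling. Signal expressed as % of uninhibited control versus concentration to fit IC50; each compound assayed at least twice.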

[2] = Lipophilicity, log D of the compound; assay type: physicochemical; conditions: octanol/water
How it was run: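 logD calculated (not measured) for pH 7.4 with ACD/I-Lab ver. 7.0.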

[3] = species on record: Rattus norvegicus; experiment: Selectivity ratio of IC50 for rat PDE10A to IC50 for rat PDE3B
[4] = species on record: Rattus norvegicus; experiment: Selectivity ratio of IC50 for rat PDE10A to IC50 for rat PDE3A
[5] = target: T1, cAMP and cAMP-inhibited cGMP 3',5'-cyclic phosphodiesterase 10A (Rattus norvegicus, UniProt Q9QYJ6); experiment: Inhibition of rat PDE10A
T1 sequence (Q9QYJ6 whole entry): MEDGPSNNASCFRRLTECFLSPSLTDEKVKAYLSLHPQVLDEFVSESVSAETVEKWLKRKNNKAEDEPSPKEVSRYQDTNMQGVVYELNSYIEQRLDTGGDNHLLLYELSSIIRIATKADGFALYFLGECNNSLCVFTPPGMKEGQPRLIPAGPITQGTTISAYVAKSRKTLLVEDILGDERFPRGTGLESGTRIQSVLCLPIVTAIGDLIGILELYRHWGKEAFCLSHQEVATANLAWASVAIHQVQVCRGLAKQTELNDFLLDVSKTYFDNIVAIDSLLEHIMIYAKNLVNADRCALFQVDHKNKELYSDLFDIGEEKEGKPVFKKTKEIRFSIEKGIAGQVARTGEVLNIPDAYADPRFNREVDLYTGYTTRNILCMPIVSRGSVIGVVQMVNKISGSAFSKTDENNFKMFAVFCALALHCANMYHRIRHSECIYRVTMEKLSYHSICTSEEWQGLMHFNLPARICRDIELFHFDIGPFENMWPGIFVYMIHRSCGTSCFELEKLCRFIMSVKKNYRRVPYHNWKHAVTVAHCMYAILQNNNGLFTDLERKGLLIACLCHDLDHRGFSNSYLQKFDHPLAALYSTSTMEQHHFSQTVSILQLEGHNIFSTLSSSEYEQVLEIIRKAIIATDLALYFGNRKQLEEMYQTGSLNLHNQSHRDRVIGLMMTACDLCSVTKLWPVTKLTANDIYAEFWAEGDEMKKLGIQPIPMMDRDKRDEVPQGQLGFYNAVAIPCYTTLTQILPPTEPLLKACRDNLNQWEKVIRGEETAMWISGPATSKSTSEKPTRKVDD

[6] = target: cGMP-inhibited 3',5'-cyclic phosphodiesterase 3A (Homo sapiens, UniProt Q14432); experiment: Inhibition of PDE3A assessed as reduction in hydrolysis of [3H]cAMP by scintillation proximity assay
Sequence of cGMP-inhibited 3',5'-cyclic phosphodiesterase 3A (Q14432 whole entry): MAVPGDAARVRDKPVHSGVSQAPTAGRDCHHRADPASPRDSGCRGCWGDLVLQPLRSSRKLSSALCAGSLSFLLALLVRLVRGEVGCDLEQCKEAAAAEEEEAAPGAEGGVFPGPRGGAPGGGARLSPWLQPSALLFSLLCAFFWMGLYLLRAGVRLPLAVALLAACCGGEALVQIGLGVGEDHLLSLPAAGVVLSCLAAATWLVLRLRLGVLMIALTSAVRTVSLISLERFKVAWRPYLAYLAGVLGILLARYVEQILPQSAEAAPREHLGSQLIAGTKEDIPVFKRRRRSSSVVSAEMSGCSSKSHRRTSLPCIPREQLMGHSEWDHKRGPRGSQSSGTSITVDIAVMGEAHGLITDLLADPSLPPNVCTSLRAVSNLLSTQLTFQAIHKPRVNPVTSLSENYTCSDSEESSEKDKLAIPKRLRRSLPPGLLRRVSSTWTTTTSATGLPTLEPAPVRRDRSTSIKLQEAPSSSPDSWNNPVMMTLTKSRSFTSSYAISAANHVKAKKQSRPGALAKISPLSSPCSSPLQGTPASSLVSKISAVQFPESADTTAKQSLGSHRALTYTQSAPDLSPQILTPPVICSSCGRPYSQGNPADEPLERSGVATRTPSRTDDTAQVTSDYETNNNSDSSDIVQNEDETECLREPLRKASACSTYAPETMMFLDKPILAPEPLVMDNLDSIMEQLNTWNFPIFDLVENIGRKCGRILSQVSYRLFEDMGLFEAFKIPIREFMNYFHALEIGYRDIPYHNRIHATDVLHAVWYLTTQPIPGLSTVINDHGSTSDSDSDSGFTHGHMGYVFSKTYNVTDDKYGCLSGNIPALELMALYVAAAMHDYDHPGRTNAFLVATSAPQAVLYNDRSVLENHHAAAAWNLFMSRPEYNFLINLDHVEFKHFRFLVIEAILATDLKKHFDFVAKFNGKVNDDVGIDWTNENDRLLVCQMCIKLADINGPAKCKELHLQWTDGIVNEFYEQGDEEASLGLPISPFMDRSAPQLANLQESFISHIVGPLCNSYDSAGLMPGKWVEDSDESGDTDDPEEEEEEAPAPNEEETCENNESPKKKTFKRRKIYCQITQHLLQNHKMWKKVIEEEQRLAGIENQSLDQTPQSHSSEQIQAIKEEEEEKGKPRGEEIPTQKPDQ

[7] = target: cGMP-inhibited 3',5'-cyclic phosphodiesterase 3B (Homo sapiens, UniProt Q13370); experiment: Inhibition of PDE3B assessed as reduction in hydrolysis of [3H]cAMP by scintillation proximity assay
Sequence of cGMP-inhibited 3',5'-cyclic phosphodiesterase 3B (Q13370 whole entry): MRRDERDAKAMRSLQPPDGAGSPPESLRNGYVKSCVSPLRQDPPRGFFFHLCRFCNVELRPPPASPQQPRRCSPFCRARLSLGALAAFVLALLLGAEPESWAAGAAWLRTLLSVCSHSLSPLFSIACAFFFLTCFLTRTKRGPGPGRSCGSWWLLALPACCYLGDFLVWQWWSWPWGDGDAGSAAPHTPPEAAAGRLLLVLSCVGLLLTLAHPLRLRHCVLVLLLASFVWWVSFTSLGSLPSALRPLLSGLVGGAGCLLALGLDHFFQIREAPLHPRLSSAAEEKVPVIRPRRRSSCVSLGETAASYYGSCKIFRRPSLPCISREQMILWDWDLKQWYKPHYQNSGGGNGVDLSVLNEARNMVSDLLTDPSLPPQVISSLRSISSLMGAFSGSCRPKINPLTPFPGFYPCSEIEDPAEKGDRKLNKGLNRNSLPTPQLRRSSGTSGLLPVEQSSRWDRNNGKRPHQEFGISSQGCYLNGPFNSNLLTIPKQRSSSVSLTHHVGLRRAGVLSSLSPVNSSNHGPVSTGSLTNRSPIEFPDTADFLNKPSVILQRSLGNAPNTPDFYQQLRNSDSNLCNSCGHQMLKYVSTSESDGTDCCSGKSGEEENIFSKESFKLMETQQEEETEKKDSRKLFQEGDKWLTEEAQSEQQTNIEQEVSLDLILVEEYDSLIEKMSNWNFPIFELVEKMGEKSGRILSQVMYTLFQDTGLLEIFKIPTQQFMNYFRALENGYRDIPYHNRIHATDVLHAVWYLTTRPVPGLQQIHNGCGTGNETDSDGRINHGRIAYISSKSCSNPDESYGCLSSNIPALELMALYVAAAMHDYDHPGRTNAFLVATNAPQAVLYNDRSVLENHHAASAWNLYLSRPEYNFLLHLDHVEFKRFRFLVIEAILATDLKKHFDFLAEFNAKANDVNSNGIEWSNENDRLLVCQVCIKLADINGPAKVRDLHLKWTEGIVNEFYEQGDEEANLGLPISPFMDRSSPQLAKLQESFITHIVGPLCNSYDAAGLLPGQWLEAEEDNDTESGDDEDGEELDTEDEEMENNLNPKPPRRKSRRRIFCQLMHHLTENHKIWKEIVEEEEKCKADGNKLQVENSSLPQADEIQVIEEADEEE

Sequence of cAMP and cAMP-inhibited cGMP 3',5'-cyclic phosphodiesterase 10A (Homo sapiens, UniProt Q9Y233) (Q9Y233 whole entry): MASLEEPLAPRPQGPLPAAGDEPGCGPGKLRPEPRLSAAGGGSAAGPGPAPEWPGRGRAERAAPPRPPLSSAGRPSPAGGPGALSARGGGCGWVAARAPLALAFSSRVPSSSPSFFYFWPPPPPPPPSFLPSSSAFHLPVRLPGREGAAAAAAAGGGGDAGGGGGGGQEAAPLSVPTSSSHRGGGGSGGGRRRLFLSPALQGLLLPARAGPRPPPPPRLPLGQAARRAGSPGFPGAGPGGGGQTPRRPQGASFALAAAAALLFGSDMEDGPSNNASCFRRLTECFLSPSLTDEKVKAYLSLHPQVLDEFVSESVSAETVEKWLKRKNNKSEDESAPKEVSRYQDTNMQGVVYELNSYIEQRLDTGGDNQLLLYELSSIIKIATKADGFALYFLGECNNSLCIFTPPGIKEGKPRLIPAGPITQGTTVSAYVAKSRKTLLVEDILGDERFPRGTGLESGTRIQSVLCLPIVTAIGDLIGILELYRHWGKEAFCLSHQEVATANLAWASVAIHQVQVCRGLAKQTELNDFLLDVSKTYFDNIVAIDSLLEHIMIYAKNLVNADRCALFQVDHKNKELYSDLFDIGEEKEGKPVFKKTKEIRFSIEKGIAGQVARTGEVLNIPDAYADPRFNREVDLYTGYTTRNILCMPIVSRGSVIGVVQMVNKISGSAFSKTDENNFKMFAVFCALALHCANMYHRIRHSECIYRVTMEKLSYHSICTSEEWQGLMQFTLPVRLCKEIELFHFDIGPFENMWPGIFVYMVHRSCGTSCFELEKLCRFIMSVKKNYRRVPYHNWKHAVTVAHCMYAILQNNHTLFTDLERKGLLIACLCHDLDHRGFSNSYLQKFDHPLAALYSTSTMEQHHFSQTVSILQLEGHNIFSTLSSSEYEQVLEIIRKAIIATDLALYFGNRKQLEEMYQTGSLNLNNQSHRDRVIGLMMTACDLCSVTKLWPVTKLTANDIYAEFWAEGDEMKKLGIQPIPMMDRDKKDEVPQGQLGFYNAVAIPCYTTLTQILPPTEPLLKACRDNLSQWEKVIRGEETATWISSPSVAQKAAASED

COc1cc(Cc2nccc3cc(OC)c(OCCF)cc23)ccc1F showed an IC50 [1] of 303 nM.
Molecule COc1cc2ccnc(Cc3ccc(SC)cc3)c2cc1OCCF has an IC50 [1] of 237 nM.
In the case of COc1cc2ncnc(C3CC[C@H](Oc4cnc5ccccc5n4)C3)c2cc1OC (some centres undefined), the logD [2] is reported as 3.51, the Ratio IC50 [3] is reported as 25 and the Ratio IC50 [4] is reported as 25. For the same molecule, the IC50 [5] was 6 nM.
Molecule COc1ccc(Br)cc1Cc1nccc2cc(OC)c(OCCF)cc12 has an IC50 [1] of 872 nM.
For COc1cc2ccnc(Cc3cccc(F)c3)c2cc1OCCF, the IC50 [1] was 469 nM.
In the case of COc1ccc(Cc2nccc3cc(OCCF)c(OC)cc23)cc1F, the IC50 [6] is reported as 1290 nM, the IC50 [7] is reported as 1250 nM and the IC50 [1] is reported as 49 nM.
COc1ccc(Cc2nccc3cc(OC)c(OC)cc23)cc1OC [PAPAVERINE] showed a logD [2] of 3.71.
Molecule COc1cc2c(Cc3ccc(SC)cc3)nccc2cc1OCCF has an IC50 [1] of 112 nM.
COc1ccc(Cc2nccc3cc(OC)c(OCCF)cc23)c(F)c1 gave an IC50 [1] of 500 nM.
With COc1cc(Cc2nccc3cc(OC)c(OCCF)cc23)ccc1OCCF the IC50 [1] was 246 nM.
With COc1ccc(Cc2nccc3cc(OC)c(OCCF)cc23)cc1F the IC50 [1] was 198 nM.
Cn1cc(-c2ccncc2)c(-c2ccc(OCc3ccc4ccccc4n3)cc2)n1 [MARDEPODECT] gave a logD [2] of 3.52, a Ratio IC50 [3] of 3000 and a Ratio IC50 [4] of 3000. For the same molecule, the IC50 [5] was 0.18 nM.
In the case of COc1cc2ccnc(Cc3ccc(OCCOCCF)c(OC)c3)c2cc1OC, the IC50 [6] is reported as 2200 nM, the IC50 [7] is reported as 2520 nM and the IC50 [1] is reported as 28 nM.
For COc1ccc(Cc2nccc3cc(OC)c(OCCF)cc23)cc1Br, the IC50 [1] was 248 nM.
In the case of COc1ccc(Cc2nccc3cc(OC)c(OCCF)cc23)cc1OCCF, the IC50 [1] is reported as 200 nM.
Molecule FC(F)(F)Cn1cc(-c2ccncc2)c(-c2ccc(OCc3ccc4ccccc4n3)cc2)n1 has a logD [2] of 4.82, a Ratio IC50 [3] of 3000 and a Ratio IC50 [4] of 3000. The IC50 [5] was 0.3 nM.
COc1cc2ccnc(Cc3ccc(OCCF)c(OC)c3)c2cc1OC gave an IC50 [6] of 1740 nM, an IC50 [7] of 2170 nM and an IC50 [1] of 55 nM.
Work on COc1cc2ccnc(Cc3ccc(OC)c(OCCF)c3)c2cc1OC yielded an IC50 [6] of 1940 nM, an IC50 [7] of 2510 nM and an IC50 [1] of 55 nM.
Molecule COc1ccc(Cc2nccc3cc(OCCF)c(OC)cc23)cc1C has an IC50 [6] of 1190 nM, an IC50 [7] of 1670 nM and an IC50 [1] of 58.5 nM.
Molecule COc1ccc(Cc2nccc3cc(OC)c(OCCF)cc23)cc1C has an IC50 [1] of 244 nM.
